Data as given in ChEMBL document CHEMBL1153939, “Novel antagonists of serotonin-4 receptors: synthesis and biological evaluation of pyrrolothienopyrazines” (Bioorg Med Chem, 2009).
Activity calls are given as the source filed them.

Columns and labels:
[1] = target: 5-hydroxytryptamine receptor 4 (Cavia porcellus, UniProt O70528); experiment: Displacement of [3H]GR-113808 from 5HT4 receptor in guinea pig striatum membrane; format: cell membranes
In short: (§1)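 Guinea pig membranes (15 µg protein/mL) incubated 30 min at 37 °C with 0.6 nM [3H]GR113808 in 50 mM HEPES, pH 7.4, with fixed test concentrations. Nonspecific binding defined with 10 µM serotonin.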

[2] = system: Mus musculus; experiment: Acute toxicity in NMRI mouse assessed as behavioral changes at subtoxic <1/4 dose of LD50, ip by CNS activity test; format: organism-based, Central nervous system; settings: in vivo
In short: (§2)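 Male NMRI mice (20–24 g) given ip drug in saline (10 mL/kg), groups of 4. Behavioural and neurological changes scored against controls by a standardized observation technique at 30 min, 3 h and 24 h post-dose. Approximate LD50 derived from deaths counted at 24 h.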

[3] = target: Alpha-2B adrenergic receptor (Homo sapiens, UniProt P18089); experiment: Displacement of [3H]RX821002 form human recombinant alpha2B adrenergic receptor
[4] = target: Alpha-1D adrenergic receptor (Homo sapiens, UniProt P25100); experiment: Displacement of [3H]prazosin form human recombinant Alpha-1D adrenergic receptor
[5] = target: 5-hydroxytryptamine receptor 4 (Mus musculus) (UniProt P97288); experiment: Agonist activity at mouse 5HT4a receptor expressed in african green monkey COS7 cells assessed as cAMP release relative to serotonin; format: functional, cell-based; settings: COS-7
In short: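 Mouse 5-HT4(a) receptor transfected by electroporation into COS-7 cells (560 fmol/mg protein). Cells labelled 2 h at 37 °C with [3H]adenine, then exposed to increasing concentrations of test agent in 0.75 mM IBMX and 0.1 µM forskolin. cAMP measured as [3H]ATP→[3H]cAMP conversion after Dowex/alumina separation. Expressed as % of maximal 5-HT stimulation over basal. Mean of four independent experiments.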

[6] = target: 5-hydroxytryptamine receptor 6 (Homo sapiens, UniProt P50406); experiment: Displacement of [3H]LSD form human recombinant 5HT6 receptor
In short: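 Membranes from sf9 cells expressing human 5-HT6 (14 µg/mL) or 5-HT7 (38 µg/mL) incubated 90 min at 27 °C with 2 nM [3H]LSD in 50 mM Tris-HCl containing 10 mM MgSO4 and 0.5 mM EDTA. Nonspecific binding defined with clozapine (10 and 250 µM).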

[7] = target: 5-hydroxytryptamine receptor 2B (Homo sapiens, UniProt P41595); experiment: Displacement of [3H]mesulergine from human recombinant 5HT2B receptor
[8] = target: 5-hydroxytryptamine receptor 5A (Homo sapiens, UniProt P47898); experiment: Displacement of [3H]LSD form human recombinant 5HT5A receptor
[9] = target: T1, 5-hydroxytryptamine receptor 3A (Homo sapiens, UniProt P46098); experiment: Displacement of [3H]granisetron from human recombinant 5HT3 receptor
T1 sequence (P46098 whole entry): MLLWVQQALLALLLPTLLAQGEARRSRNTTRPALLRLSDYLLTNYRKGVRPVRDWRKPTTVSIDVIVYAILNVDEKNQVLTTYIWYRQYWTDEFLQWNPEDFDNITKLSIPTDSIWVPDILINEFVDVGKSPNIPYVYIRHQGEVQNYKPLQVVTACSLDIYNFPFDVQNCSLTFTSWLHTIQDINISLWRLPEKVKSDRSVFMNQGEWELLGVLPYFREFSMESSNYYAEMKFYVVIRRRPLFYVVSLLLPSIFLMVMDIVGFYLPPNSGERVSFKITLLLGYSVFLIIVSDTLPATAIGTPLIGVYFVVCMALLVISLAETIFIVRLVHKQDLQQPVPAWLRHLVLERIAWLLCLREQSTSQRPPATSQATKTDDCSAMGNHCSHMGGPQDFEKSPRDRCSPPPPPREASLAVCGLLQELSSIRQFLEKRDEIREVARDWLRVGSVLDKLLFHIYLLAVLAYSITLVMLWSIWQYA

[10] = system: Mus musculus; experiment: Analgesic activity in NMRI mouse assessed as reaction time taken to lick fore paw at 0.01 to 1 mg/kg, ip by hot plate test; format: functional, organism-based
In short: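 Male NMRI mice (20–24 g), 10 per group, each pre-screened twice on a 55 °C plate (response required within 4–12 s). Compound given ip in saline (10 mL/kg) at 0.01, 0.1 and 1 mg/kg. Time to forepaw licking recorded 15 and 30 min post-injection; 30 s cutoff. ANOVA + Fisher PLSD.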

[11] = target: Alpha-2C adrenergic receptor (Homo sapiens, UniProt P18825); experiment: Displacement of [3H]RX821002 form human recombinant Alpha-2C adrenergic receptor
[12] = target: T1, 5-hydroxytryptamine receptor 3A; experiment: Antagonist activity at 5HT3 receptor in hybrid NG108-15 cells assessed as inhibition of 5HT-induced current by electrophysiology; format: functional, cell-based
In short: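 NG108-15 cells grown in DMEM-HG with 5% FBS and HAT, then differentiated on polylysine glass with 2% DMSO for 48 h followed by ≥24 h with 1 mM dibutyryl-cAMP. Whole-cell recording at −60 mV in HEPES saline, pH 7.3, with a CsCl/CsMeSO3 pipette solution. 5-HT 50 µM applied by gravity every 2.5 min.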

[13] = target: Alpha-1B adrenergic receptor (Homo sapiens, UniProt P35368); experiment: Displacement of [3H]prazosin form human recombinant Alpha-1B adrenergic receptor
[14] = system: Mus musculus; experiment: Acute toxicity in NMRI mouse assessed as induction of convulsions at 100 to 300 mg/kg, ip by CNS activity test; format: organism-based, Central nervous system; parameters: dose 100-300 mg/kg, route intraperitoneal; settings: in vivo; in short: as §2
[15] = target: 5-hydroxytryptamine receptor 1B (Rattus norvegicus, UniProt P28564); experiment: Displacement of [3H]5OH-tryptamine form 5HT1B receptor in rat cerebral cortex; format: tissue-based
[16] = system: Mus musculus; experiment: Antinociceptive activity against acetic acid-induced writhing in NMRI mouse assessed as number of stretches at 0.01 mg/kg, ip by writhing test; format: functional; settings: route intraperitoneal
In short: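 Groups of 8 male NMRI mice (20–24 g). Compound or reference given ip in saline (10 mL/kg) 15 min before ip 0.6% aqueous acetic acid (10 mL/kg). Stretches (back arching, pelvic rotation, hind-limb extension) counted over 10 min, beginning 10 min after acid. ANOVA + Fisher PLSD versus control.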

[17] = target: 5-hydroxytryptamine receptor 4 (Cavia porcellus) (UniProt O70528); experiment: Displacement of [3H]GR-113808 from 5HT4 receptor in guinea pig striatum membrane at 10 nM; format: cell membranes; in short: as §1
5-hydroxytryptamine receptor 4 (Cavia porcellus), sequence (O70528 whole entry): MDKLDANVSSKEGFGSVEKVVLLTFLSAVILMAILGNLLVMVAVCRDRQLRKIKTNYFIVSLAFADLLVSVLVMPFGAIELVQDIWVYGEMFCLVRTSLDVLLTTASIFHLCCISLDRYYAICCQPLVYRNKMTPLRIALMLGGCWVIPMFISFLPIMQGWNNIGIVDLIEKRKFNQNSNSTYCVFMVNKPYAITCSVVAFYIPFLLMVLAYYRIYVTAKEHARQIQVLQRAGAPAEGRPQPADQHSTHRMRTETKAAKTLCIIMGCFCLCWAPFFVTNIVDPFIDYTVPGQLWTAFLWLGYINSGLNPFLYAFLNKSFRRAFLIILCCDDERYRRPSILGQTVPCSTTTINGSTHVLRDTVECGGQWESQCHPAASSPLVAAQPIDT

5-hydroxytryptamine receptor 6, sequence (P50406 whole entry): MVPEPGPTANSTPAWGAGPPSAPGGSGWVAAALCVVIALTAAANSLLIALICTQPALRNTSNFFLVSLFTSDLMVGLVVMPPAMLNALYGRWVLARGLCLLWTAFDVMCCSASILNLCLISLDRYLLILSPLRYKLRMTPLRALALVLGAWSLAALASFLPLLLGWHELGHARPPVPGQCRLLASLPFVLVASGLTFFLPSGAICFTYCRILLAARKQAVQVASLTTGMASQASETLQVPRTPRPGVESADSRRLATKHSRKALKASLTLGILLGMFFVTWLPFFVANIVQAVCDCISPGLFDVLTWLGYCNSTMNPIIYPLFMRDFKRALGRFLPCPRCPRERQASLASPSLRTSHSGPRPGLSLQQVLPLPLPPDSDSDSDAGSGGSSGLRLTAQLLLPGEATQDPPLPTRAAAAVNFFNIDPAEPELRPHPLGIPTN
Alpha-1B adrenergic receptor, sequence (P35368 whole entry): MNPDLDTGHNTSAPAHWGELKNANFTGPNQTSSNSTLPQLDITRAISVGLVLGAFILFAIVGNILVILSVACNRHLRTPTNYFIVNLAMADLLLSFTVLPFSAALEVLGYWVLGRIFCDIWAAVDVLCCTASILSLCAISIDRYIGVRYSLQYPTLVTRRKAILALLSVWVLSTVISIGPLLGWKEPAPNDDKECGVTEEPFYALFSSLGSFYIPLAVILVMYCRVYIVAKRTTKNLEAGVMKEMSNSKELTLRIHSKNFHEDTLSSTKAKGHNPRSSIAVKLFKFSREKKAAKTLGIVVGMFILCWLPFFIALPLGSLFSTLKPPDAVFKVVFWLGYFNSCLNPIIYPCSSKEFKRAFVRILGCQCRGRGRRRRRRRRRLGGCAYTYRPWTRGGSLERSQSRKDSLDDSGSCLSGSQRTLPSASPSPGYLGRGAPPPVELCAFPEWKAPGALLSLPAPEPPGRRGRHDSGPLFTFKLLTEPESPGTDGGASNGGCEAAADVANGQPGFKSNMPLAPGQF
5-hydroxytryptamine receptor 4, sequence (O70528 whole entry): as the sequence (O70528 whole entry) above
5-hydroxytryptamine receptor 5A, sequence (P47898 whole entry): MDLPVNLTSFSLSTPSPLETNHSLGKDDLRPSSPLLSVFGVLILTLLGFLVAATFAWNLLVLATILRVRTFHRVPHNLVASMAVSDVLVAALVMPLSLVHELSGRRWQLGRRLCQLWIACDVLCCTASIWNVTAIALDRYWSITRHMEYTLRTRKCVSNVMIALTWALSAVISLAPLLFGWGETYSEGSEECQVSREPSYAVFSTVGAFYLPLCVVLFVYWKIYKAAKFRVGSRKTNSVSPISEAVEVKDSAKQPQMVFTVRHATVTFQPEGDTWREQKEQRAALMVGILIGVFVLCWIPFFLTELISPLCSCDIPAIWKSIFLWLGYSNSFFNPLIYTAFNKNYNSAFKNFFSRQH
5-hydroxytryptamine receptor 2B, sequence (P41595 whole entry): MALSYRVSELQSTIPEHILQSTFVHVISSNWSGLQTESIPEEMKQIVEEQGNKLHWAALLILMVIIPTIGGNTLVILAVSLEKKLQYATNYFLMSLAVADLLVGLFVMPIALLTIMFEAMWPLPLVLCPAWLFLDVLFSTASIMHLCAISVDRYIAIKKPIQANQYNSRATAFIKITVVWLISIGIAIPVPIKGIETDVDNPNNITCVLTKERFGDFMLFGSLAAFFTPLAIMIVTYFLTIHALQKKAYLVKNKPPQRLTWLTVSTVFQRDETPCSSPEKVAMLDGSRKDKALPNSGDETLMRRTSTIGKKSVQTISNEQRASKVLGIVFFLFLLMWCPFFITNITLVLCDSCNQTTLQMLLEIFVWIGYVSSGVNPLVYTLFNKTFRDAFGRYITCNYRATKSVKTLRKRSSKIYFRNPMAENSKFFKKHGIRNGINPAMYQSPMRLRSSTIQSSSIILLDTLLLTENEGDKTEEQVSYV
Alpha-2C adrenergic receptor, sequence (P18825 whole entry): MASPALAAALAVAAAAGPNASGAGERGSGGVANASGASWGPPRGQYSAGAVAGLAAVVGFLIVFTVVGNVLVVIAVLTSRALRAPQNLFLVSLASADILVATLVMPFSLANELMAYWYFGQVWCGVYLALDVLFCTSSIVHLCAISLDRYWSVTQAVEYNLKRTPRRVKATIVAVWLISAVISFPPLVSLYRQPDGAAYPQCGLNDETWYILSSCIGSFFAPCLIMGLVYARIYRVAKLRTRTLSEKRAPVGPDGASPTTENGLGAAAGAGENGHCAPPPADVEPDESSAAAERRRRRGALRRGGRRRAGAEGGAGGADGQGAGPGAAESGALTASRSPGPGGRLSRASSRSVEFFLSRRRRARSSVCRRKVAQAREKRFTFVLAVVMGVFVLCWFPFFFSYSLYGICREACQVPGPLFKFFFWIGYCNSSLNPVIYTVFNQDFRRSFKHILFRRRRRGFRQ
Alpha-2B adrenergic receptor, sequence (P18089 whole entry): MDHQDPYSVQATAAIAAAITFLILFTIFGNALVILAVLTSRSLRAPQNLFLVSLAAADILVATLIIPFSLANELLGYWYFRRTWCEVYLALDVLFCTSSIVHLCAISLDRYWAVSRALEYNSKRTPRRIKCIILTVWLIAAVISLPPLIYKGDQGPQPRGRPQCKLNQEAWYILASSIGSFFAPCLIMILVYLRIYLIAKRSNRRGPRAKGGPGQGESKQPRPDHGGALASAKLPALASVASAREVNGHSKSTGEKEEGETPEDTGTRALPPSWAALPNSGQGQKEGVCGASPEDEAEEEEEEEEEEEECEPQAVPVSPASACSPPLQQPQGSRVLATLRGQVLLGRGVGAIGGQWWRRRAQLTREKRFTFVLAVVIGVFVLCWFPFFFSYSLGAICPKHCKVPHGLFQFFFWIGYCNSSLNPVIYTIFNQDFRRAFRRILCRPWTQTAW
5-hydroxytryptamine receptor 1B, sequence (P28564 whole entry): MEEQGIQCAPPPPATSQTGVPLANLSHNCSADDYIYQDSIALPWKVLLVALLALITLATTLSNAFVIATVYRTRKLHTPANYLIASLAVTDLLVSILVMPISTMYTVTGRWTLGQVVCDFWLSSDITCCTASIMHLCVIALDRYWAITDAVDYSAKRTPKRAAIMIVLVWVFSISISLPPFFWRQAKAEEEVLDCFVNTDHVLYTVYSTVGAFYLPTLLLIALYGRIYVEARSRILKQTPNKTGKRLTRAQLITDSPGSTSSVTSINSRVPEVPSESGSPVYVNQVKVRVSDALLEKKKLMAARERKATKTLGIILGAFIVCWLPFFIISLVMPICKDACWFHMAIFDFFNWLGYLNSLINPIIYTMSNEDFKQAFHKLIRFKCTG
Alpha-1D adrenergic receptor, sequence (P25100 whole entry): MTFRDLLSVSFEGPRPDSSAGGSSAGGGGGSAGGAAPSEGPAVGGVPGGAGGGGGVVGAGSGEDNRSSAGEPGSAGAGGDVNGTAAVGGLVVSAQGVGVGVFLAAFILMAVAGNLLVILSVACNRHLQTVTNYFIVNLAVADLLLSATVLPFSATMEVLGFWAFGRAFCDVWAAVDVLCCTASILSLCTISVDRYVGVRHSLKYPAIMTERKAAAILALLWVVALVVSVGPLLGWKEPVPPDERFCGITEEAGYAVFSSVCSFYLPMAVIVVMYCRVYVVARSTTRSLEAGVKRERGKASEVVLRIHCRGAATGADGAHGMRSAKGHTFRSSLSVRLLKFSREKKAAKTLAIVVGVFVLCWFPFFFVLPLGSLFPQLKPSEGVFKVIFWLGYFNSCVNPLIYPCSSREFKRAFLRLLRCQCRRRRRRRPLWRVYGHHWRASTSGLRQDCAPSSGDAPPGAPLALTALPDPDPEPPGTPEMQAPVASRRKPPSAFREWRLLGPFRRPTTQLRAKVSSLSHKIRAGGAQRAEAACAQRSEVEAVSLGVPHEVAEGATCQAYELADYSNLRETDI
5-hydroxytryptamine receptor 4 (Mus musculus), sequence (P97288 whole entry): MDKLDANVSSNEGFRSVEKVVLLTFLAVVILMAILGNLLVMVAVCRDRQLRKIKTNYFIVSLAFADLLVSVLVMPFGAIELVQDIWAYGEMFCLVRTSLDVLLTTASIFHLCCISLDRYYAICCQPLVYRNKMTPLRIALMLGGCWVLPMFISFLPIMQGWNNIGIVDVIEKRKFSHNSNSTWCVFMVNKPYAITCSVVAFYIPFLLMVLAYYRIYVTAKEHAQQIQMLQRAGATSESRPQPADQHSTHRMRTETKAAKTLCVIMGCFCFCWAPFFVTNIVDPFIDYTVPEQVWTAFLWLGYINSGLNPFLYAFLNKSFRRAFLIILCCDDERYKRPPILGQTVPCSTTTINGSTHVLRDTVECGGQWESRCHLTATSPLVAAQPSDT

Question: What does the source list for `CCCN1CCC(COc2nc3scc(C)c3n3cccc23)CC1`?
Answer: Ki [1]: 1.74 nM; Activity [2]: Toxic; IC50 [3]: 955 nM; IC50 [4]: 204 nM; Activity [5]: 20%; IC50 [6]: > 10000 nM; IC50 [7]: 282 nM; IC50 [8]: > 10000 nM; IC50 [9]: 6.92 nM; Activity [10]: inactive; IC50 [11]: 741 nM; IC50 [12]: 385 nM; IC50 [13]: 145 nM; Activity [14]: Toxic; IC50 [15]: > 10000 nM; Activity [16]: 17.2; inhibition [17]: 78%
